RGS4 inh: human RGS4 inhibition | P49798 | HEK293 M3R/RGS4 inducible, Fluo-4 calcium flux; stronger effect = higher value; triggered by carbachol at its EC20 | B-score at 10 µM | actives 0.45% (n = 310,000) | AID 463165;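 active = B-score, a plate-corrected calcium signal, over three deviations above library mean, with baseline fluorescence within five deviations of library mean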;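 note: RGS4 expression induced by doxycycline in cells with stable M3 receptor; B-score is computed from the integrated fluorescence ratio over baseline after carbachol; higher B-score means a larger calcium signal and so more RGS4 inhibition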
Target sequence (P49798 whole entry, looked up): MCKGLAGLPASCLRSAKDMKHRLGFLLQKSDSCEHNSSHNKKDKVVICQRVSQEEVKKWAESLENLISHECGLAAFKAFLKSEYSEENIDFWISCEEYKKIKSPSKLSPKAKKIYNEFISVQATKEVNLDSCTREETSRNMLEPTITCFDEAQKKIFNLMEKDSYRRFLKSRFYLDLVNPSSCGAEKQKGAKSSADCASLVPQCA
MrgX1 antagonist: antagonists of human MrgX1 receptor. actives 1.3% (n = 310,000). B-score at 10 µM. MRGX1-HEK293 calcium flux, Fluo-4, BAM8-22 antagonism; stronger effect = lower value. Q96LB2. AID 588676;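 active = calcium-response B-score plate-corrected more than 3 library SD below zero, starting fluorescence within 5 deviations, no agonist response on first addition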;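 note: peak minus trough fluorescence over baseline after final BAM8-22 challenge near maximal dose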
Target sequence (Q96LB2 whole entry, looked up): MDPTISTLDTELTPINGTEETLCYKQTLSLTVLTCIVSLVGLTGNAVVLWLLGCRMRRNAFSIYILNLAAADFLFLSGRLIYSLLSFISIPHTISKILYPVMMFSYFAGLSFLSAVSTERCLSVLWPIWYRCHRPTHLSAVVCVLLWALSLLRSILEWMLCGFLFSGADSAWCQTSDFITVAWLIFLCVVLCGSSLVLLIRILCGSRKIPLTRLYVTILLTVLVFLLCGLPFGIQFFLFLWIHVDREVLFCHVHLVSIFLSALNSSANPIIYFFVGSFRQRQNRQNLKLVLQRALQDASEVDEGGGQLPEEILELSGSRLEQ
MrgX1 allo act: human MrgX1 positive allosteric modulation, primary screen | MrgX1-HEK293, Fluo-4 calcium flux, FDSS; stronger effect = higher value | Q96LB2 | B-score at 10 µM | actives 0.63% (n = 310,000);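 active = plate-corrected calcium response at least 3 library SD above typical, normal starting fluorescence, not activating the receptor alone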;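 note: compound read alongside a low EC10 to EC30 dose of BAM8-22 agonist; peak minus trough fluorescence over baseline measured at the second addition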
RGS4 act: RGS4 potentiation or activation | HEK293 M3R/inducible RGS4, carbachol calcium flux Fluo4; stronger effect = lower value | B-score at 10 µM | actives 0.92% (n = 310,000) | AID 463111;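 active = B-score of the integrated calcium signal more than 4 SD below the library mean, with starting fluorescence not abnormally high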;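 note: negative B-score means reduced calcium response which marks RGS4 activation or potentiation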
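Material: Inducible-RGS4 HEK293 cells carrying M3 receptor; also added: carbachol at ECmax as muscarinic agonist stimulus; incubation: compound preincubation 20 min at room temperature before agonist; signal: Fluo4-AM (2 µM) calcium-flux fluorescence, kinetic read; measure: integrated calcium ratio converted to B score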
MrgX1 agonist: human MrgX1 receptor agonism, primary screen. Q96LB2. MrgX1-HEK293 cells, Fluo-4 calcium fluorescence, agonist mode; stronger effect = higher value. B-score at 10 µM. actives 0.44% (n = 310,000). AID 588627;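 active = calcium response B-score plate-corrected fluorescence ratio at least 3 library SD, with starting fluorescence B-score inside 5 SD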
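Material: MrgX1-expressing HEK293 cells / Dosing: compound as first of three additions / Incubation: overnight seeding, then 1 h dark dye loading / Signal: Fluo-4 NW calcium fluorescence / Evaluation: B-scored fluorescence response ratio / Benchmarks: positive and negative control wells on each plate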
MrgX1 ant reconf: reconfirmed antagonist of human MrgX1 receptor signaling | remaining BAM8-22 calcium response % of control (stronger effect = lower value), % at 10 µM | actives 19% (n = 2,300) | AID 602420 | shares compounds with MrgX1 antagonist | MrgX1-HEK293, BAM8-22 calcium flux, Fluo-4; stronger effect = lower value;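 active = remaining agonist calcium response no higher than 100% minus 3 SD of agonist-only control wells, with starting fluorescence near control levels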;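 note: agonist BAM8-22 given at a near maximal EC90 to ECmax level; peak minus minimum fluorescence divided by baseline after agonist addition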
HEK293 Ca flux: counter-screen for MrgX1 antagonists: effect in parental HEK293 cells. Fluo-4 calcium fluorescence, FDSS. AID 624111. fluorescence ratio F(max-min)/F0 at 10 µM. shares compounds with MrgX1 antagonist. actives 2% (n = 4,000);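 active = duplicate-averaged calcium fluorescence ratio at least three times the standard deviation of buffer wells, a nonspecific response in parental cells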
HEK293 Ca counter: MrgX1 allosteric activator counter-screen hit in parental HEK293 cells; shares compounds with MrgX1 antagonist; fluorescence ratio F(max-min)/F0 at 10 µM; parental HEK293 calcium flux, Fluo-4 fluorescence ratio; stronger effect = higher value; actives 0.4% (n = 4,000);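 active = calcium fluorescence ratio, averaged over duplicates, at least 3 SD of the buffer-well ratio, meaning a nonspecific response in receptor-free cells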;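 note: untransfected parental HEK293 lacking MrgX1 used as counterscreen for MrgX1 allosteric activators; fluorescence change taken during the second addition on a kinetic imager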
HEK293 Ca cntr2: counter-screen for MrgX1 activators: effect in parental HEK293 cells | shares compounds with MrgX1 antagonist | Fluo-4 calcium fluorescence (FDSS); stronger effect = higher value | fluorescence ratio F(max-min)/F0 at 10 µM | actives 8.7% (n = 4,000);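 active = calcium fluorescence ratio at least three times the spread of buffer wells, meaning a non-specific response in parental cells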
* = called active by the depositor; i = inactive; · = no result given. This is a sample that favours compounds with a hit; in the whole collection about 3.5% have one here.

SMILES	RGS4 inh	MrgX1 antagonist	MrgX1 allo act	RGS4 act	MrgX1 agonist	MrgX1 ant reconf	HEK293 Ca flux	HEK293 Ca counter	HEK293 Ca cntr2
c1cncc(-c2nnc3n2N=C(c2cccs2)CS3)c1	i	-4.7*	i	i	i	i	i	i	i
COCc1cc(C)nc(SCc2ccccc2)c1C#N	i	i	i	i	i	·	·	·	·
O=C(c1cccc(-n2cccc2)c1)N1CCN(S(=O)(=O)c2c(F)cccc2F)CC1	i	-6.1*	i	i	i	i	i	i	i
Cc1cccnc1CCNC(=O)c1ccc(OC2CCN(Cc3ccccn3)CC2)cc1	i	-10*	i	i	i	i	i	i	i
Cc1cc(N2C(=O)CC(Cc3ccc(Cl)cc3)C2=O)no1 (stereo not drawn)	i	i	i	i	i	·	·	·	·
CN1CCN(C(=O)c2ccc(Cl)cc2)CC1	i	i	i	i	i	·	·	·	·
CC(C)Oc1ccc(Nc2ncnc3ccccc23)cc1	i	i	i	i	i	·	·	·	·
O=C(NCc1ccco1)C1CCCN1C(=O)Nc1ccccc1Cl (stereo not drawn)	i	-12*	i	i	i	i	i	i	i
CN(C)c1ccnc2sc3c(=O)n(-c4ccccc4)cnc3c12	i	-4.6*	i	i	i	i	i	i	i
Cc1ccc2nc(C(C)O)[nH]c2c1 (stereo not drawn)	i	-7.1*	i	i	i	64%*	i	i	i
Cc1nc2ccccc2c2oc(C(=O)NC3CC3)cc12	i	i	i	i	i	·	·	·	·
O=C(CN1C(=O)NC2(CCCc3ccccc32)C1=O)N1CCc2ccccc2C1 (stereo not drawn)	i	-9.3*	i	i	i	85%*	i	i	i
CC1CCCC(C)N1C(=O)CSc1nccc(=O)[nH]1 (stereo not drawn)	i	i	i	i	i	·	·	·	·
CC1CCC(C(C)C)C(OC(=O)CSc2nnc(N)s2)C1 (stereo not drawn)	i	i	i	i	i	·	·	·	·
COc1cc(/C=C2\SC(N3CCCCC3)=NC2=O)cc(OC)c1OC	i	i	i	i	i	·	·	·	·
CCOC(=O)CSc1n[nH]c(-c2cccnc2)n1	i	-7*	i	i	i	i	i	i	i
O=C(CNC(=O)c1ccccc1F)OCc1csc(-c2ccccc2)n1	i	-5*	i	i	i	i	i	i	i
CCOC(=O)C(Cc1ccc(OC)c([N+](=O)[O-])c1)NC(=O)CCC(=O)Nc1ccc(OC)cc1 (stereo not drawn)	i	i	i	i	i	·	·	·	·
CC(C)c1ccc(/C=C2\CC/C(=C\C=N\N(C)C)C2=O)cc1	i	i	i	i	i	·	·	·	·
Cc1ccc(-c2csc(NC(=O)c3ccc4c(=O)n5c(nc4c3)CCCCC5)n2)cc1	i	-5.5*	i	i	i	71%*	i	i	i
CC(=O)N1CN(CCCn2ccnc2)Cc2c1sc1c2CCCC1	i	-5.8*	i	i	i	i	i	i	i
O=C(OCCN1C(=O)c2ccccc2C1=O)c1cc2ccccc2o1	i	i	i	i	i	·	·	·	·
CCCNC(=O)C(NS(=O)(=O)c1cccc2nsnc12)c1ccccc1 (stereo not drawn)	i	-6.9*	i	i	i	i	i	i	i
CSc1cccc(NC(=S)N(CCC(C)C)C2CCN(C(C)C)CC2)c1	i	-6.3*	i	i	i	i	i	i	i
CC(C)C(NS(=O)(=O)c1ccccc1)C(=O)N1CCCCCC1 (stereo not drawn)	i	i	i	i	i	·	·	·	·
SMILES	RGS4 inh	MrgX1 antagonist	MrgX1 allo act	RGS4 act	MrgX1 agonist	MrgX1 ant reconf	HEK293 Ca flux	HEK293 Ca counter	HEK293 Ca cntr2
COc1nc(Oc2ccc(C(=O)O)cc2)nc(Oc2ccc(C(=O)O)cc2)n1	i	i	i	i	i	·	·	·	·
CCN1CCc2nc(NC(=O)C(c3ccccc3)c3ccccc3)sc2C1	i	-5.8*	i	i	i	i	i	i	i
O=C(CNS(=O)(=O)c1ccc([N+](=O)[O-])cc1)N/N=C/c1ccc(O)cc1O	i	-13*	i	i	i	40%*	i	63*	i
CC1(C)C2CCC(C2)C1(C)NC(=O)CN1CCCC1 (stereo not drawn)	i	i	i	i	i	·	·	·	·
COc1cccc(C2=CC(c3ccccc3)n3nnnc3N2)c1 (stereo not drawn)	i	-5.6*	i	i	i	i	i	i	i
Cc1cc2oc(=O)cc(CN3CCCCC3)c2cc1O	i	i	i	i	i	·	·	·	·
CCn1c(=O)n(CCc2ccccc2)c(=O)c2c3c(sc21)CCCC3	i	i	i	i	i	·	·	·	·
c1ccc(CSc2nnc(Cc3ccccn3)o2)cc1	i	-7.8*	i	i	i	i	i	i	i
CC1=Nc2ccccc2/C1=C/c1nc(-c2ccc(C)s2)oc1O	i	-6.1*	i	i	i	57%*	i	i	i
C/C(=N\OC(=O)c1ccc(F)cc1)c1sc(-c2ccccc2)nc1C	i	i	i	i	i	·	·	·	·
COc1ccc(-n2nnnc2/C=C/Nc2cc(C(F)(F)F)ccc2OC)cc1	i	i	i	i	i	·	·	·	·
O=C(O)/C=C/C(=O)NCc1ccccc1	i	i	i	i	i	·	·	·	·
Cc1nn(CCc2nn[nH]n2)c2nc(-c3ccc(C4CCCCC4)cc3)cc(C(F)(F)F)c12	i	-21*	i	-8.5*	i	2.0%*	i	i	84*
CC(=O)Nc1ccc(Sc2ncccc2C(=O)Nc2ccc(OC(F)(F)F)cc2)cn1	i	-10*	i	i	i	i	i	i	i
